Measured values as given in ChEMBL document CHEMBL4725345, “DFG-1 Residue Controls Inhibitor Binding Mode and Affinity, Providing a Basis for Rational Design of Kinase Inhibitor Selectivity” (J Med Chem, 2020).
pIC50, pKi: −log10 of the molar value.

Experiments:
[1] = molecular target: T1, Dual specificity protein kinase CLK1 (Homo sapiens, UniProt P49759); settings: dose 10.0 µM, time 10.0 min
Target sequence in this assay (P49759 whole entry, looked up): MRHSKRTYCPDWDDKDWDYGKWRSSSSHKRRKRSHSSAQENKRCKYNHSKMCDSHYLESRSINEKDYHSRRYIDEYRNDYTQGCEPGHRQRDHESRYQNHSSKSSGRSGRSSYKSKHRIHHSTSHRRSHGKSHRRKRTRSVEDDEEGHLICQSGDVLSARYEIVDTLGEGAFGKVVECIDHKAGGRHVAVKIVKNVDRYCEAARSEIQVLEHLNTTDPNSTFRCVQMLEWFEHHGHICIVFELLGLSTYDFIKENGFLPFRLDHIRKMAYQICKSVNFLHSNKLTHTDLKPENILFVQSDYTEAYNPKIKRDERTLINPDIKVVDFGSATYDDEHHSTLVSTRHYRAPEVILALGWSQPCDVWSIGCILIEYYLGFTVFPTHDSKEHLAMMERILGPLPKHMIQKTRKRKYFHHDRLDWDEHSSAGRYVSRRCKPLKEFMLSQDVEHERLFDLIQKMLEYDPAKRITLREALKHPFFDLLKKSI

[2] = molecular target: Dual specificity protein kinase CLK2 (Homo sapiens) (UniProt P49760); settings: dose 10.0 µM, time 10.0 min
Dual specificity protein kinase CLK2 (Homo sapiens), sequence (P49760 whole entry, looked up): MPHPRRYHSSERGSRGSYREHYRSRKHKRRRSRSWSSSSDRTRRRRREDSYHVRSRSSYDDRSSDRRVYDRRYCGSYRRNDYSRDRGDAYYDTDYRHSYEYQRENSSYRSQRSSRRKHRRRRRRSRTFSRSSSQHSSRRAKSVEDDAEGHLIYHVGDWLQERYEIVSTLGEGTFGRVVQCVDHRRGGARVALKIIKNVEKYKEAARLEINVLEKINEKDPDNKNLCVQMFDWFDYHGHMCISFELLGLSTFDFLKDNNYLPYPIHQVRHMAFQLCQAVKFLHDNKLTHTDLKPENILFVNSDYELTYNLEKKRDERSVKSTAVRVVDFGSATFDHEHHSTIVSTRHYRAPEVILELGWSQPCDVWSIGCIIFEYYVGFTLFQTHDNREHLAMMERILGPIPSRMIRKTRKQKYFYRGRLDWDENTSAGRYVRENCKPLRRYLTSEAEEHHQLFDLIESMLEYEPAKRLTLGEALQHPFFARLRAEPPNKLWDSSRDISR

[3] = molecular target: T2, Dual specificity protein kinase CLK3 (Homo sapiens, UniProt P49761); settings: dose 10.0 µM, time 10.0 min
Target sequence in this assay (P49761 whole entry, looked up): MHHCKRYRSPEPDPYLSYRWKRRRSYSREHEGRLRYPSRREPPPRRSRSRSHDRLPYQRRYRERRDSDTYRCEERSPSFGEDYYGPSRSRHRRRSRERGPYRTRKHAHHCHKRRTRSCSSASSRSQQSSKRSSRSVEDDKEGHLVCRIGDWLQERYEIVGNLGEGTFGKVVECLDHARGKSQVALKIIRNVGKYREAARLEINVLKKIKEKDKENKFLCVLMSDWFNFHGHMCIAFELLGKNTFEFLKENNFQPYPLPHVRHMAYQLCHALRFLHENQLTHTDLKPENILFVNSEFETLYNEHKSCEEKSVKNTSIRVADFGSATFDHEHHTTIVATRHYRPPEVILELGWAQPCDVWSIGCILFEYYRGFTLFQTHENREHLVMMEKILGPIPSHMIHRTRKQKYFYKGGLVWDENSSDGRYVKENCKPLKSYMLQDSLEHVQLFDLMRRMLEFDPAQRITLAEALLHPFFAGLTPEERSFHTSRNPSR

[4] = molecular target: High affinity nerve growth factor receptor (Homo sapiens) (UniProt P04629); test: Inhibition of human TrkA assessed as residual activity at 1 uM relative to control
[5] = molecular target: Glycogen synthase kinase-3 beta (Homo sapiens) (UniProt P49841); test: Inhibition of human GSK3B assessed as residual activity at 1 uM relative to control
[6] = molecular target: T3, Serine/threonine-protein kinase haspin (Homo sapiens) (UniProt Q8TF76); test: Inhibition of human Haspin assessed as residual activity at 1 uM relative to control
T3 sequence (whole entry): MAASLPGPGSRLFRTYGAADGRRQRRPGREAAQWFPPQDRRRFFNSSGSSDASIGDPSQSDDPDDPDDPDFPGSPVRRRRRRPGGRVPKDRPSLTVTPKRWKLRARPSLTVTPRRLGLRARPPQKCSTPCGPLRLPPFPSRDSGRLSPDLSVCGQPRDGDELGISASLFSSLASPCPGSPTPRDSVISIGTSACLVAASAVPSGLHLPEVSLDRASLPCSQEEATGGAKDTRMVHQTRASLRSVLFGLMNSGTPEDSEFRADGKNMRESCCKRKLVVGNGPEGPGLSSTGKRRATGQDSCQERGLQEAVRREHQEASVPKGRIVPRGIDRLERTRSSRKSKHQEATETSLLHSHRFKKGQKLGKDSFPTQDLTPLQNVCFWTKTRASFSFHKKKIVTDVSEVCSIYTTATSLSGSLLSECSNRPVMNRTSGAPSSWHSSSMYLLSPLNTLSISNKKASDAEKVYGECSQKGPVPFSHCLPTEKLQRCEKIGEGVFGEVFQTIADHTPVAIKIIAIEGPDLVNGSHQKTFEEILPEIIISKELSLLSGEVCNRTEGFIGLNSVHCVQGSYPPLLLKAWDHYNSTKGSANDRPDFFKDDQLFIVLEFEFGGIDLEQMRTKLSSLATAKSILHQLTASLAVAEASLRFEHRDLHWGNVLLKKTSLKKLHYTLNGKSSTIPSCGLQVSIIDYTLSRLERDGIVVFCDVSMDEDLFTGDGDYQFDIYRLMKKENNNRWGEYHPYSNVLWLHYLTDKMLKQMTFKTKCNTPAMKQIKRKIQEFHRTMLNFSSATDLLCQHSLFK

[7] = molecular target: Interleukin-1 receptor-associated kinase 4 (Homo sapiens) (UniProt Q9NWZ3); test: Inhibition of human IRAK4 assessed as residual activity at 1 uM relative to control
[8] = molecular target: T4, Dual specificity protein kinase CLK4 (Homo sapiens, UniProt Q9HAZ1); test: Inhibition of human CLK4 by radiometric assay
[9] = molecular target: T5, Dual specificity tyrosine-phosphorylation-regulated kinase 1A (Homo sapiens, UniProt Q13627); test: Inhibition of DYRK1A (unknown origin) by radiometric assay
[10] = molecular target: Dual specificity tyrosine-phosphorylation-regulated kinase 2 (Homo sapiens, UniProt Q92630); test: Inhibition of human DYRK2 by radiometric assay
[11] = molecular target: Homeodomain-interacting protein kinase 1 (Homo sapiens, UniProt Q86Z02); test: Inhibition of human HIPK1 by radiometric assay
[12] = molecular target: Homeodomain-interacting protein kinase 2 (Homo sapiens, UniProt Q9H2X6); test: Inhibition of human HIPK2 by radiometric assay
[13] = molecular target: Homeodomain-interacting protein kinase 3 (Homo sapiens, UniProt Q9H422); test: Inhibition of human HIPK3 by radiometric assay
[14] = molecular target: T4, Dual specificity protein kinase CLK4; settings: dose 10.0 µM, time 10.0 min
Target sequence in this assay (Q9HAZ1 whole entry, looked up): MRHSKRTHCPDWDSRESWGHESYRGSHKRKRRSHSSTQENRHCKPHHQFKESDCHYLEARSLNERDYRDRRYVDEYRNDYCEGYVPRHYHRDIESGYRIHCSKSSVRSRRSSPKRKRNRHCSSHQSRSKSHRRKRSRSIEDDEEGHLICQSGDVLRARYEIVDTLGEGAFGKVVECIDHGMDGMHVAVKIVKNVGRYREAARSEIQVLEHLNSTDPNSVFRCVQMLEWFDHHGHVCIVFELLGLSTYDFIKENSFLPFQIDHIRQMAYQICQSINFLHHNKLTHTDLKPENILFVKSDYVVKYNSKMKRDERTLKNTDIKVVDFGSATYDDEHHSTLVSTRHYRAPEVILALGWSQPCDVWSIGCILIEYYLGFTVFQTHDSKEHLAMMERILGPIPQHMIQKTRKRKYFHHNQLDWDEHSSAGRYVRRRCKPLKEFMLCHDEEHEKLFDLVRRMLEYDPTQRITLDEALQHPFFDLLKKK

Homo sapiens [15] = species on record: Homo sapiens; test: Binding affinity to CLK1 V324A mutant (unknown origin) assessed as change in melting temperature at 10 uM incubated for 10 mins using SYPRO orange dye by RT-PCR-based fluorescence assay
How it was run: (§1)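 Recombinant kinase domain at 2 μM in 10 mM HEPES pH 7.5, 500 mM NaCl, mixed with 10 μM inhibitor for 10 min at room temperature; SYPRO orange added at 1:1000; temperature-dependent unfolding fluorescence read on a real-time PCR instrument; Tm shift derived by a previously described method.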

Homo sapiens [16] = species on record: Homo sapiens; test: Binding affinity to CLK3 A319V mutant (unknown origin) assessed as change in melting temperature at 10 uM incubated for 10 mins using SYPRO orange dye by RT-PCR-based fluorescence assay
How it was run: as §1

Homo sapiens [17] = species on record: Homo sapiens; test: Selectivity ratio of Ki for CLK1 V324A mutant (unknown origin) expressed in HEK293 cells to Ki for wild type CLK1 (unknown origin); format: cell-based
How it was run: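 Full-length CLK1 wild type and V324A, NanoLuc-fused (N-terminal for WT, C-terminal for mutant), transfected into HEK293T cells and expressed for 20 h at 37 °C, 5% CO2. Cells in Opti-MEM were incubated 2 h with serially varied inhibitor plus 1 μM Tracer K5. BRET was read at 450/610 nm, and mBU was fitted to give IC50. […] Biological duplicates; mutant/WT Ki ratio.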

[18] = molecular target: T3, Serine/threonine-protein kinase haspin (Homo sapiens); test: Binding affinity to haspin (unknown origin) assessed as change in melting temperature at 10 uM incubated for 10 mins using SYPRO orange dye by RT-PCR-based fluorescence assay
How it was run: as §1

[19] = molecular target: Tyrosine-protein kinase Fes/Fps (Homo sapiens) (UniProt P07332); test: Binding affinity to FES (unknown origin) assessed as change in melting temperature at 10 uM incubated for 10 mins using SYPRO orange dye by RT-PCR-based fluorescence assay
Tyrosine-protein kinase Fes/Fps (Homo sapiens), sequence (P07332 whole entry): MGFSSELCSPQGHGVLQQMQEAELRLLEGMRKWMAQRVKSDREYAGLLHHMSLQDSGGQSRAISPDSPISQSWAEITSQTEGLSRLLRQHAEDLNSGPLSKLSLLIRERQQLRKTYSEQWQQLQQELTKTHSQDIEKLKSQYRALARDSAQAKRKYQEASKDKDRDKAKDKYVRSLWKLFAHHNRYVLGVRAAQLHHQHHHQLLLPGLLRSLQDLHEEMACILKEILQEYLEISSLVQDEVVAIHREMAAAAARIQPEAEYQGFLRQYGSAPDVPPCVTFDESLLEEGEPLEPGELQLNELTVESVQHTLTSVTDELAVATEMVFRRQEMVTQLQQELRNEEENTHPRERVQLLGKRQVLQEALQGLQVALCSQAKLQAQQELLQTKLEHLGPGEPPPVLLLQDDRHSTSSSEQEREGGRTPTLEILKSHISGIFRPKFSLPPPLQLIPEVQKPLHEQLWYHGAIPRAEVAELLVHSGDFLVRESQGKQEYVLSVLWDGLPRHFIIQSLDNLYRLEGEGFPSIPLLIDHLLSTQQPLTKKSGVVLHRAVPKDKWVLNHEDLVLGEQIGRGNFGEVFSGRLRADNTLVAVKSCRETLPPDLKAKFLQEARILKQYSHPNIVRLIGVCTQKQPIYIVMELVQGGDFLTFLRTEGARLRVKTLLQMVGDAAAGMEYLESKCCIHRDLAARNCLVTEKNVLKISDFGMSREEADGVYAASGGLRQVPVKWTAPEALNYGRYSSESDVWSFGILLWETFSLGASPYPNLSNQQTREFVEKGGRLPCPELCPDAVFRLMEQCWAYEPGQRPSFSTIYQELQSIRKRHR
How it was run: as §1

[20] = molecular target: Casein kinase II subunit alpha' (Homo sapiens) (UniProt P19784); test: Binding affinity to CK2A2 (unknown origin) assessed as change in melting temperature at 10 uM incubated for 10 mins using SYPRO orange dye by RT-PCR-based fluorescence assay
How it was run: as §1

[21] = molecular target: Serine/threonine-protein kinase 17A (Homo sapiens) (UniProt Q9UEE5); test: Binding affinity to DRAK1 (unknown origin) assessed as change in melting temperature at 10 uM incubated for 10 mins using SYPRO orange dye by RT-PCR-based fluorescence assay
Serine/threonine-protein kinase 17A (Homo sapiens), sequence (Q9UEE5 whole entry): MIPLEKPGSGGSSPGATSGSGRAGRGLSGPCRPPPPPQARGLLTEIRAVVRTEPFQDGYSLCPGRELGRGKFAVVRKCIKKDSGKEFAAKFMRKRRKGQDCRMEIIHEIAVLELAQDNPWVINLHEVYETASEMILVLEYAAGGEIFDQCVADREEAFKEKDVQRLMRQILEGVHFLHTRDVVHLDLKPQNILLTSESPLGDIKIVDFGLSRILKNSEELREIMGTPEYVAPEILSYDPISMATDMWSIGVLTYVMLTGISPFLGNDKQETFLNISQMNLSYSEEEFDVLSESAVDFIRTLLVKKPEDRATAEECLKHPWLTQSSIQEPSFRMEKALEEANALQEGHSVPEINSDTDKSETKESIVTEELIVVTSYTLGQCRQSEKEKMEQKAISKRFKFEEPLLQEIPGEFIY
How it was run: as §1

[22] = molecular target: Serine/threonine-protein kinase 33 (Homo sapiens) (UniProt Q9BYT3); test: Binding affinity to STK33 (unknown origin) assessed as change in melting temperature at 10 uM incubated for 10 mins using SYPRO orange dye by RT-PCR-based fluorescence assay
Serine/threonine-protein kinase 33 (Homo sapiens), sequence (Q9BYT3 whole entry, looked up): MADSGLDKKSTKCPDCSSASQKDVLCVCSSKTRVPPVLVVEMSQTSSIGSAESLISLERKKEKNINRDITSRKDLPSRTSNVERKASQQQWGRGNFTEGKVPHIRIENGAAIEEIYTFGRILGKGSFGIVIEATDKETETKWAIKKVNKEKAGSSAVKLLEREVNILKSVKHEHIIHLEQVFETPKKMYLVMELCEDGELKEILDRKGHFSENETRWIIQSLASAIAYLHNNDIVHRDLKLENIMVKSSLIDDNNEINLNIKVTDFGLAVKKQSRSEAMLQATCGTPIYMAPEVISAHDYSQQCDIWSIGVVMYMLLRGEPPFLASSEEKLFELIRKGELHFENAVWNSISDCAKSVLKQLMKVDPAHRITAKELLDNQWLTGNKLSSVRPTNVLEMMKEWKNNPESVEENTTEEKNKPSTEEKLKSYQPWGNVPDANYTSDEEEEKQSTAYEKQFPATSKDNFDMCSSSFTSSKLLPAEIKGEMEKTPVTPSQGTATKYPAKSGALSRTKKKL
How it was run: as §1

[23] = molecular target: cAMP-dependent protein kinase catalytic subunit PRKX (Homo sapiens) (UniProt P51817); test: Binding affinity to PRKX (unknown origin) assessed as change in melting temperature at 10 uM incubated for 10 mins using SYPRO orange dye by RT-PCR-based fluorescence assay
How it was run: as §1

[24] = molecular target: T1, Dual specificity protein kinase CLK1; test: Inhibition of full length wild type CLK1 (unknown origin) expressed in HEK293 cells incubated for 2 hrs followed by NanoBRET NanoGlo Substrate addition by NanoBRET assay; format: cell-based
[25] = Inhibition of CLK1 V324A mutant (unknown origin) expressed in HEK293 cells incubated for 2 hrs followed by NanoBRET NanoGlo Substrate addition by NanoBRET assay; format: cell-based, Homo sapiens
[26] = molecular target: T2, Dual specificity protein kinase CLK3; test: Inhibition of recombinant CLK3 (unknown origin) using Ac-ERMRPRKRQGSVdP(Sox)G-NH2 as substrate after 5 mins by Omnia Kinase Assay
[27] = Inhibition of recombinant CLK3 A319V mutant (unknown origin) using Ac-ERMRPRKRQGSVdP(Sox)G-NH2 as substrate after 5 mins by Omnia Kinase Assay; set-up: species or system Homo sapiens
[28] = molecular target: cGMP-dependent protein kinase 1 (Homo sapiens) (UniProt Q13976); settings: dose 10.0 µM, time 10.0 min
[29] = molecular target: Serine/threonine-protein kinase pim-3 (Homo sapiens) (UniProt Q86V86); test: Binding affinity to PIM3 (unknown origin) assessed as change in melting temperature at 10 uM incubated for 10 mins using SYPRO orange dye by RT-PCR-based fluorescence assay
How it was run: as §1

[30] = molecular target: T6, Dual specificity tyrosine-phosphorylation-regulated kinase 2 (Homo sapiens) (UniProt Q92630); test: Binding affinity to DYRK2 (unknown origin) assessed as change in melting temperature at 10 uM incubated for 10 mins using SYPRO orange dye by RT-PCR-based fluorescence assay
T6 sequence (whole entry): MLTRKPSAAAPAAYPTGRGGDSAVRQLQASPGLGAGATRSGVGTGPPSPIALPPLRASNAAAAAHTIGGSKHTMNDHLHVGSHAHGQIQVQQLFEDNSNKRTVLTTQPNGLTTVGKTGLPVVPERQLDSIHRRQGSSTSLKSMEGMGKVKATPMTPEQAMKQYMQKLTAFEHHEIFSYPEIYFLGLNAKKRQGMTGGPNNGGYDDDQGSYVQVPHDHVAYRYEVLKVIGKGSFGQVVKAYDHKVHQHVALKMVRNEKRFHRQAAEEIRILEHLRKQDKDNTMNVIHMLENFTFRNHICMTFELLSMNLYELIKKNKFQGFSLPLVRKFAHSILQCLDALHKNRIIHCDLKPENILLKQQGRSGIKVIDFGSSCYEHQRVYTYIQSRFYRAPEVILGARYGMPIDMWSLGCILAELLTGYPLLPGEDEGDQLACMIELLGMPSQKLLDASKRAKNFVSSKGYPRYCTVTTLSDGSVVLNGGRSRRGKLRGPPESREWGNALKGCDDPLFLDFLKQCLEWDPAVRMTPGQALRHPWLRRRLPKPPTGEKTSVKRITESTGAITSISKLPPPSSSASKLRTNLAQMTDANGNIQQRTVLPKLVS
How it was run: as §1

[31] = molecular target: Serine/threonine-protein kinase 17B (Homo sapiens) (UniProt O94768); test: Binding affinity to DRAK2 (unknown origin) assessed as change in melting temperature at 10 uM incubated for 10 mins using SYPRO orange dye by RT-PCR-based fluorescence assay
How it was run: as §1

[32] = molecular target: Serine/threonine-protein kinase pim-1 (Homo sapiens) (UniProt P11309); test: Binding affinity to PIM1 (unknown origin) assessed as change in melting temperature at 10 uM incubated for 10 mins using SYPRO orange dye by RT-PCR-based fluorescence assay
Serine/threonine-protein kinase pim-1 (Homo sapiens), sequence (P11309 whole entry, looked up, canonical isoform): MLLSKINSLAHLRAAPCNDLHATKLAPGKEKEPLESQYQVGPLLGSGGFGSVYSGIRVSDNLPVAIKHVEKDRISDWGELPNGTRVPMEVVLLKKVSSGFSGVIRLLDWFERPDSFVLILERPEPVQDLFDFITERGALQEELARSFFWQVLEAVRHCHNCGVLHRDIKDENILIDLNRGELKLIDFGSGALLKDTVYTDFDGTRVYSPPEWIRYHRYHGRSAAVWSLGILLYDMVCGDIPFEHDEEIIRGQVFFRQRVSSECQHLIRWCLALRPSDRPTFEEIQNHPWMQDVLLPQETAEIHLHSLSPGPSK

[33] = molecular target: Casein kinase I isoform epsilon (Homo sapiens) (UniProt P49674); test: Binding affinity to CSNK1E (unknown origin) assessed as change in melting temperature at 10 uM incubated for 10 mins using SYPRO orange dye by RT-PCR-based fluorescence assay
Casein kinase I isoform epsilon (Homo sapiens), sequence (P49674 whole entry, looked up, canonical isoform): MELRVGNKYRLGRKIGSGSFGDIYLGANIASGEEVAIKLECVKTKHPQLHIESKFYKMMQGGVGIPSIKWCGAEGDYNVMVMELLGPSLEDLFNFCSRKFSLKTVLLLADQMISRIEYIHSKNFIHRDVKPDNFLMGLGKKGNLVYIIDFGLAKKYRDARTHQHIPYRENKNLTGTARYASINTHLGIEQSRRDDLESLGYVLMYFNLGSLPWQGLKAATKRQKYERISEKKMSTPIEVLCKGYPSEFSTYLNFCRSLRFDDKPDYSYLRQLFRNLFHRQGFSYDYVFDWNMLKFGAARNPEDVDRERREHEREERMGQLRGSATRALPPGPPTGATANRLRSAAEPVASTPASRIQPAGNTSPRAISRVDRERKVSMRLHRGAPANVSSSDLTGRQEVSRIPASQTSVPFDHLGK
How it was run: as §1

[34] = molecular target: T5, Dual specificity tyrosine-phosphorylation-regulated kinase 1A; settings: dose 10.0 µM, time 10.0 min

Cn1cc(-c2ccc3occ(-c4cccc(Oc5ccccc5)c4)c3n2)cn1
ΔTm [1]: 12.3 °C | ΔTm [2]: 8.3 °C | ΔTm [3]: 4.8 °C

Cn1cc(-c2ccc3occ(-c4cccc(-c5ccncc5)c4)c3n2)cn1
Activity [4]: < 50% | Activity [5]: < 50% | Activity [6]: < 50% | Activity [7]: < 50% | pIC50 [8]: 7.92 | pIC50 [9]: 6.67 | pIC50 [10]: 5.88 | pIC50 [11]: 6.73 | pIC50 [12]: 7.54 | pIC50 [13]: 6.80

O=C1NCc2ccc3c(-c4cccc(Cl)c4)c[nH]c3c21
ΔTm [14]: 10.1 °C | ΔTm [1]: 9.8 °C | ΔTm [2]: 4.9 °C | ΔTm [3]: 2.3 °C

COC(=N)c1nc2ccc3ncnc(Nc4ccc(OC)cc4F)c3c2s1
ΔTm (Homo sapiens [15]): 3.8 °C | ΔTm (Homo sapiens [16]): 9.2 °C | ΔTm [14]: 9.6 °C | ΔTm [1]: 10.3 °C | ΔTm [2]: 7 °C | ΔTm [3]: 3.4 °C

CCOc1ccc2c(-c3ccnc(Nc4cc(OC)cc(C(F)(F)F)c4)n3)cnn2n1
Ratio Ki (Homo sapiens [17]): 9 | ΔTm (Homo sapiens [15]): 2.5 °C | ΔTm (Homo sapiens [16]): 5.5 °C | ΔTm [14]: 9 °C | ΔTm [1]: 9 °C | ΔTm [2]: 8.4 °C | ΔTm [3]: 2 °C

Cn1c2c(c3ccc(Cl)c(Cl)c31)C(C#N)C1(CCNCC1)NC2=O (stereo unspecified)
ΔTm [18]: > 4 °C | ΔTm [19]: > 4 °C | ΔTm [20]: > 4 °C | ΔTm [21]: > 4 °C | ΔTm [22]: > 4 °C | ΔTm [23]: > 4 °C | pKi [24]: 6.85 | pKi [25]: 5.55 | Ratio Ki (Homo sapiens [17]): 20.6 | pKi [26]: 4.57 | pKi [27]: 6.07 | ΔTm [14]: > 4 °C | ΔTm [2]: 3.5 °C | ΔTm [28]: > 6 °C | ΔTm [3]: 1.4 °C

CCOC(=O)c1c(/C(C#N)=C/N)c2ccc(Cl)c(Cl)c2n1C
Ratio Ki (Homo sapiens [17]): 9

Nc1nccc(-c2ccc3noc(-c4ccc(Cl)cc4)c3c2)n1
ΔTm [29]: > 4 °C | ΔTm [30]: > 6 °C | ΔTm [31]: > 6 °C | ΔTm [1]: > 6 °C | ΔTm [2]: > 6 °C

CCN1/C(=C\C(C)=O)Sc2ccc(OC)cc21
ΔTm [32]: > 4 °C | ΔTm [29]: > 4 °C | ΔTm [30]: > 6 °C | ΔTm [33]: > 4 °C | pKi [27]: 6.49 | ΔTm [14]: > 6 °C | ΔTm [1]: > 6 °C | ΔTm [2]: > 4 °C | ΔTm [34]: > 6 °C | ΔTm [3]: 3 °C
